Laboratory results from the RNAGym collection of RNA variant scans (doi:10.1002/anie.201605470).

B1: Osa-1-4 twister ribozyme (parent)
chain: CCGCCUAACACUGCCAAUGCCGGUCCCAAGCCCGGAUAAAAGUGGAGGGGGCGG

Variants of: B1
Assay: self-cleavage, relative activity (ratio to wild type); higher = more cleavage; co-transcriptional
How it was run: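 The 48 positions downstream of the cleavage site in a 54-nucleotide Oryza sativa twister ribozyme template were synthesised at 97 % wild-type base and 1 % of each other base. The template was transcribed in vitro at 37 °C for 2 h, with self-cleavage allowed during transcription. Reads with or without upstream sequence after deep sequencing marked cleavage status, and relative activity is fraction cleaved normalised to wild type.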

self-cleavage, 0.14:
A29G A7U

self-cleavage, 0.33:
A29G C20A

self-cleavage, 0.11:
A29G A7G
A29G A8G
A29G A39U
A29G C11U

self-cleavage, 0.01:
A29C C33G
A29C G13C
A29C G13U
A29C G30C
A29C G42U
A29C G45C
A29C G45U
A29C G48A
A29C G48U
A29C G49C
A29G G13C

self-cleavage, 0.12:
A29G A41G
A29G C31U

self-cleavage, 0.46:
A29G A41U

self-cleavage, 0.32:
A29G A36U

self-cleavage, 0.47:
A29G A36G

self-cleavage, 0.34:
A29G C52U

self-cleavage, 0.03:
A29C C14U
A29C C15U
A29C C20A
A29C C25U
A29C C26U
A29C C32A
A29C C32G
A29C C32U
A29C C33U
A29C G19U
A29C G22C
A29C G34C
A29C G34U
A29C G42A
A29C G47U
A29C G50C
A29C G51A
A29C G51U
A29C G53A
A29C G53U
A29C G54A
A29C U12C
A29C U12G
A29C U43A
A29C U43C
A29G A7C
A29G A46C
A29G G13U

self-cleavage, 0.02:
A29C C14A
A29C C14G
A29C C15A
A29C C20G
A29C C21G
A29C C25G
A29C C26A
A29C C26G
A29C C27G
A29C C27U
A29C C31A
A29C C31G
A29C C31U
A29C G13A
A29C G19C
A29C G23C
A29C G23U
A29C G30A
A29C G30U
A29C G35C
A29C G42C
A29C G45A
A29C G47A
A29C G47C
A29C G48C
A29C G49A
A29C G49U
A29C G51C
A29C G53C
A29C U24G
A29G C31A

self-cleavage, 0.09:
A29C U24C
A29G A39G
A29G C9G

self-cleavage, 0.22:
A29G C52G

self-cleavage, 0.21:
A29G A41C

self-cleavage, 0.04:
A29C C11U
A29C C15G
A29C C21A
A29C C25A
A29C C27A
A29C C33A
A29C G19A
A29C G34A
A29C G35A
A29C G44A
A29C G50U
A29C G54C
A29C U18A
A29C U18C
A29C U24A
A29C U37A
A29C U37C
A29G A8C
A29G A40C
A29G A46G
A29G A46U
A29G C14A
A29G C20G
A29G C25A
A29G C25G
A29G C26A
A29G C32A
A29G G13A

self-cleavage, 0.08:
A29C C20U
A29C G22A
A29C G54U
A29G C11A
A29G C14G
A29G C15G
A29G C25U
A29G C26U

self-cleavage, 0.1:
A29G C21A
A29G C26G

self-cleavage, 0.07:
A29G A8U
A29G A36C
A29G A40G
A29G C11G
A29G C21G
A29G C32G
A29G C33U

self-cleavage, 0.28:
A29G C20U

self-cleavage, 0.4:
A29G

self-cleavage, 0.17:
A29G C21U

self-cleavage, 0.06:
A29C C21U
A29C C52A
A29C C52U
A29C U18G
A29C U37G
A29G A39C
A29G C9U
A29G C14U
A29G C15A
A29G C27A
A29G C27G
A29G C32U

self-cleavage, 0.16:
A29G A38C
A29G A38U
A29G C52A

self-cleavage, 0.05:
A29C C52G
A29C G22U
A29C G23A
A29C G35U
A29C G44C
A29C G44U
A29C G50A
A29C U12A
A29C U43G
A29G C9A
A29G C15U
A29G C27U
A29G C31G
A29G C33A

self-cleavage, 0.15:
A29G A38G
A29G A40U
A29G C33G
